As usually defined, the clearance is the volume of plasma or blood freed of the substance per unit of time. Broadly, the bioavailability is the share of a dose that reaches the circulation, judged against a reference dose that is usually intravenous.

Activity calls are given as the source filed them.

Data set [1] can be described thus: Clearance in rat hepatic microsomes at 2 uM measured up to 60 mins in presence of NADPH generating system by LC-MS/MS analysis. It is filed as ADME, Microsome. To be noted: liver microsomes.
Data set [2] is described as follows: Clearance in Sprague-Dawley rat at 1 mg/kg, iv administered as 30 mins infusion by HPLC-MS analysis. It is filed as ADME, organism-based. To be noted: in vivo. Put shortly:
(§1)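 30-min intravenous infusion: Sprague Dawley rats 1 mg/kg, beagle dogs 0.25 mg/kg, cynomolgus monkeys 0.1 mg/kg; n = 3 per species, reported as mean ± SD.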

Data set [3] in a line: Drug metabolism in human hepatocytes assessed as glucuronidation. It is filed as ADME, cell-based, Hepatocyte.
Data set [4] deals with T1, Nucleotide-binding oligomerization domain-containing protein 1 (Homo sapiens) (UniProt Q9Y239).
T1 sequence (whole entry): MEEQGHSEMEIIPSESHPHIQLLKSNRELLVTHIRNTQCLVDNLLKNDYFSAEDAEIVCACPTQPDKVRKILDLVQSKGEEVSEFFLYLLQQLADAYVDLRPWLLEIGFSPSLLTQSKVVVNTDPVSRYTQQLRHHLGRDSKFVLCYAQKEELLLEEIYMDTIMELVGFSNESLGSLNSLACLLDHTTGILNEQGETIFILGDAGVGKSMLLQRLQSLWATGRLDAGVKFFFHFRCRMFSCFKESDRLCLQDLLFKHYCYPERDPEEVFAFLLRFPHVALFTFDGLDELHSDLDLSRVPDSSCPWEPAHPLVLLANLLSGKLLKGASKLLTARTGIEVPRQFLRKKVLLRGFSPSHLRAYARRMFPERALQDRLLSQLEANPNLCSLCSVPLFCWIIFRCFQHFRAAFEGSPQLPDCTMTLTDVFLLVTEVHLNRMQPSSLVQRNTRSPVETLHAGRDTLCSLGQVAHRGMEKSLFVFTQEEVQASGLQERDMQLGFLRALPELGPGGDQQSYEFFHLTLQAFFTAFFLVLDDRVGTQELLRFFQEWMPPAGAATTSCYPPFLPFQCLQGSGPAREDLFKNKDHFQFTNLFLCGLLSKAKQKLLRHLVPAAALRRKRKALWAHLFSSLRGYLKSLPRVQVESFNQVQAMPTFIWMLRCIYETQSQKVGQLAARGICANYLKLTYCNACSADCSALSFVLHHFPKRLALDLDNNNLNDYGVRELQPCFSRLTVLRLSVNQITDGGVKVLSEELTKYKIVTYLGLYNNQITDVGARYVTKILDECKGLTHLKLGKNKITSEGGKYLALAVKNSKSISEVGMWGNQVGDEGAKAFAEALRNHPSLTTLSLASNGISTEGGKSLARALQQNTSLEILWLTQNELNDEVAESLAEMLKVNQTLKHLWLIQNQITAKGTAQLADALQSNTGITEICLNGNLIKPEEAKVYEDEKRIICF
The experiment in a line: Agonist activity at human NOD1 expressed in HEK293 cells assessed as increase in NF-kappaB activation up to 10 uM incubated for 24 hrs by quanti-blue SEAP reporter gene assay. It is filed as cell-based. To be noted: dose microM <=10, time 24.0 hrs. The essentials:
(§2)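 HEK293 cells stably expressing individual human TLRs or other innate immune receptors, used as reporter gene assays. Minimum effective concentration defined as the level giving a 3-fold rise over background.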

Data set [5] is described as follows: Clearance in cynomolgus monkey hepatic microsomes at 2 uM measured up to 60 mins in presence of NADPH generating system by LC-MS/MS analysis. It is filed as ADME, Macaca fascicularis, Microsome. Particulars: liver microsomes.
In data set [6] the target is T2, Toll-like receptor 9 (Homo sapiens) (UniProt Q9NR96).
T2 sequence (whole entry): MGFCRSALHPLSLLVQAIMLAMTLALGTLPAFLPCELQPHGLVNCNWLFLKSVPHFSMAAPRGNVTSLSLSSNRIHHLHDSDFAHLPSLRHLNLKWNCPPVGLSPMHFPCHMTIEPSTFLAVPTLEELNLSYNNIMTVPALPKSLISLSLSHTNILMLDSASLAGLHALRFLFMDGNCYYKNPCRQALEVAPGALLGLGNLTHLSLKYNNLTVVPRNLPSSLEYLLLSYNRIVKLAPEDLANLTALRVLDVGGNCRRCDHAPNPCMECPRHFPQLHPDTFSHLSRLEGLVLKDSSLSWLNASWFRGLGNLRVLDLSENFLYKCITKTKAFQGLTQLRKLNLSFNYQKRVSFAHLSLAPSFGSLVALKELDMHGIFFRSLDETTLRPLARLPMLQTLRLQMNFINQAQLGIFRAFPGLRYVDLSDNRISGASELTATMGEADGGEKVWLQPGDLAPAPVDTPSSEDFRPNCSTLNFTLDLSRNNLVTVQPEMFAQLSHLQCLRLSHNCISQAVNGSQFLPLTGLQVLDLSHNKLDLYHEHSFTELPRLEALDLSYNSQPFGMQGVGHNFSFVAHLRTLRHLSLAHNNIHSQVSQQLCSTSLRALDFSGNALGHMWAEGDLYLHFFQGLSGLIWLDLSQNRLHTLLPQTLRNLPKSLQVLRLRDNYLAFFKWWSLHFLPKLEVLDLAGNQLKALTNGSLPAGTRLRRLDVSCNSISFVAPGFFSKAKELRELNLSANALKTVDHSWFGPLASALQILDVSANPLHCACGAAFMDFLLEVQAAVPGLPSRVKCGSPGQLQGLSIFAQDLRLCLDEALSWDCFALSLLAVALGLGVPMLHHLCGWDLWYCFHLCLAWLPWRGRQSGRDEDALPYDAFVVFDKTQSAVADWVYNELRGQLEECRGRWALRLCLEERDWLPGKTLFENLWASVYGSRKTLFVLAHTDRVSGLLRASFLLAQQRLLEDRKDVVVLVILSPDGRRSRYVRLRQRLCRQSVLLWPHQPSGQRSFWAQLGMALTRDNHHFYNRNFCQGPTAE
In words: Agonist activity at human TLR9 expressed in HEK293 cells assessed as increase in NF-kappaB activation up to 10 uM incubated for 18 hrs by quanti-blue SEAP reporter gene assay. It is filed as cell-based. Particulars: dose microM <=10, time […]. Put shortly:
as §2
(In general: In a reporter assay the amount or activity of a reporter protein is the signal.)

A short description of data set [7]: Immunomodulatory activity in human primary hepatocytes infected with HBV assessed as stimulation of CD8+T cell response to virus by measuring decrease in HBeAg production treated with media from PBMC stimulated with 10 nM compound for 10 days relative to control. It is filed as functional. Also noted: scale not given: the % may be the effect or the level left. To be noted: time 10 day.

Data set [8] deals with Toll-like receptor 3 (Homo sapiens) (UniProt O15455). In words: Agonist activity at human TLR3 expressed in HEK293 cells assessed as increase in NF-kappaB activation up to 10 uM incubated for 18 hrs by quanti-blue SEAP reporter gene assay. It is filed as cell-based. Particulars: dose microM <=10, time […]. The essentials:
as §2

Data set [9] can be described thus: Immunomodulatory activity in human primary hepatocytes infected with HBV assessed as stimulation of CD8+T cell response to virus by measuring decrease in HBsAg production treated with media from PBMC stimulated with 10 nM compound for 10 days relative to control. It is filed as functional. Also noted: scale not given: the % may be the effect or the level left. Particulars: time 10 day.

Data set [10] is described as follows: Oral bioavailability in cynomolgus monkey at 3 mg/kg administered via gavage by HPLC-MS analysis. It is filed as ADME, organism-based, Macaca fascicularis. To be noted: in vivo. The essentials: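 Oral dosing in 2% ethanol/40% PEG 300/58% 0.01N HCl: Sprague Dawley rats 5 mg/kg, beagle dogs 0.5 mg/kg, cynomolgus monkeys 3 mg/kg.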
A short description of data set [11]: Volume of distribution at steady state in cynomolgus monkey at 0.1 mg/kg, iv administered as 30 mins infusion by HPLC-MS analysis. It is filed as ADME, organism-based, Macaca fascicularis. To be noted: in vivo, read-out: Vdss. The essentials: as §1

Toll-like receptor 3 (Homo sapiens), sequence (O15455 whole entry): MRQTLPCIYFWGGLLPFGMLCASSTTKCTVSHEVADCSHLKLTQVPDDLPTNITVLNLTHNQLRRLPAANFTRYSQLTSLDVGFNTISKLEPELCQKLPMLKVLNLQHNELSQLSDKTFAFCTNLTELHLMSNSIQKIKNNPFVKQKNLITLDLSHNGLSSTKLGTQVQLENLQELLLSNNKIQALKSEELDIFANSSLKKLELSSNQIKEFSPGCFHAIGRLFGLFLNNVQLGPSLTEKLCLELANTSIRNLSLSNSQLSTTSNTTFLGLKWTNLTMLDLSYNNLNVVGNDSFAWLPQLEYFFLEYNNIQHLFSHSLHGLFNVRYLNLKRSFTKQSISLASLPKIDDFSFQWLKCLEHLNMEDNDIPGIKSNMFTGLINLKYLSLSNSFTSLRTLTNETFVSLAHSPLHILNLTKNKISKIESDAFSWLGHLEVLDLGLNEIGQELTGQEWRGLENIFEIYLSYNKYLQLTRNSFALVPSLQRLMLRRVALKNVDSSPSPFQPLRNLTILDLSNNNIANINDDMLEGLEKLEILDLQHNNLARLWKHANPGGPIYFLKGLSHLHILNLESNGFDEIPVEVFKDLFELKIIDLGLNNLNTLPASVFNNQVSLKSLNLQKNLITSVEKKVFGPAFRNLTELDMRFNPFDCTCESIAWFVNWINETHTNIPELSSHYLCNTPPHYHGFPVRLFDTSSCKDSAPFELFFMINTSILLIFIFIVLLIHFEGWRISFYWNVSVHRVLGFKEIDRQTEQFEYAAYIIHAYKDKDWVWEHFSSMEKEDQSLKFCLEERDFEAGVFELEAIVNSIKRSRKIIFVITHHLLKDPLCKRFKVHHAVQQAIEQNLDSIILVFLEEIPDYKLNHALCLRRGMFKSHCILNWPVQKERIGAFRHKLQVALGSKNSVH

As for `CCCC[C@](C)(CO)Nc1nc(N)nc2cc(F)cnc12` [SELGANTOLIMOD], the CLhep predicted at 2 µM was 50 mL/min/kg in [1] and 25 mL/min/kg in [5]. Further, the clearance in data set [2] is 30 mL/min/kg. For the same molecule, the Drug metabolism result in data set [3] is “Metabolite_Detected”. Moreover, the result in data set [4], in data set [6] and in data set [8] was inactive. For the same molecule, the Activity in data set [7] and in [9] was more than 50% each time. In data set [10], the bioavailability turned out to be 0.3%. Further, the Vd in data set [11] is 2.1 L/kg.
